Assay results pooled from the literature.
Cell line: DU-145
Observed: cell growth or viability

Compound | technique | time | IC50 [µM]
c1csc([I+]c2cccs2)c1 | trypan blue | 48 h | ~3.5
C[C@@H]1C[C@@H](c2ccc(Br)cc2)c2c(cc3ccccn23)C(=O)O1 (racemic) | resazurin | 72 h | 46.6
COc1cc(C(=O)c2csc(-c3ccccc3)n2)cc(OC)c1OC | SRB | 96 h | 0.071
COc1cc(C2Oc3cc([C@H]4Oc5cc(O)cc(O)c5C(=O)[C@@H]4O)ccc3OC2CO)ccc1O (stereo partly shown) | CCK-8 | 72 h | 21.9
CC(C)n1cc(C(c2ccc(/C=C/C(=O)O)s2)c2cn(C(C)C)c3ccccc23)c2ccccc21 | MTT | 48 h | 52
COc1cc([C@@H]2C[C@@H](C)OC(=O)c3cc4ccccn4c32)cc(OC)c1OC (racemic) | resazurin | 72 h | > 100
CCc1c2c(nc3ccc(OC(=O)N4CCC(N5CCCCC5)CC4)cc13)-c1cc3c(c(=O)n1C2)COC(=O)[C@]3(O)CC | SRB | 72 h | 9.3
Cn1cc(C(c2ccc(/C=C/C(=O)O)s2)c2cn(C)c3ccccc23)c2ccccc21 | MTT | 48 h | 46
Cc1ccccc1-c1ccc(Cn2cccc(O)c2=S)cc1 | MTS |  | 13.6
C[C@@H]1C[C@@H](c2cccc(Cl)c2)c2c(cc3ccccn23)C(=O)O1 (racemic) | resazurin | 72 h | > 100
Cc1ccc2[nH]cc(C(c3ccc(/C=C/C(=O)O)s3)c3c[nH]c4ccc(C)cc34)c2c1 | MTT | 48 h | > 100
C[C@H]1[C@@H](O)O[C@@H]2O[C@@]3(C)CC[C@H]4[C@H](C)CC[C@@H]1[C@@]24OO3 | CCK-8 | 48 h | > 50
CC(C)C[C@H](NC(=O)[C@H](Cc1ccccc1)NC(=O)c1cnccn1)B(O)O | ATP luminescence |  | 0.017
C[C@@H]1C[C@@H](c2ccc3c(c2)OCO3)c2c(cc3ccccn23)C(=O)O1 (racemic) | resazurin | 72 h | 35.7
O=C1NC(c2ccccc2)(c2ccccc2)C(=O)N1Cc1cn(-c2c3ccccc3nc3ccccc23)nn1 | MTT |  | 79.3
Cc1ccc2c(c1)c(C(c1ccc(/C=C/C(=O)O)s1)c1cn(C(C)C)c3ccc(C)cc13)cn2C(C)C | MTT | 48 h | > 100
Cc1ccc(S(=O)(=O)OCC(=O)Nc2ccc(C(=O)O)c(O)c2)cc1 |  |  | 75
O=C(O)c1ccc(C(c2c[nH]c3ccccc23)c2c[nH]c3ccccc23)cc1 | MTT | 48 h | > 100
COc1cccc([C@@H]2C[C@@H](C)OC(=O)c3cc4ccccn4c32)c1 (racemic) | resazurin | 72 h | > 100
COC1=CC(=O)N(C(=O)[C@@H](CCC(Cl)(Cl)Cl)NC(=O)C(C)(C)C)[C@@H]1CCC(Cl)(Cl)Cl | resazurin | 72 h | 20
Cc1cccc2c(C(c3ccc(/C=C/C(=O)O)s3)c3c[nH]c4c(C)cccc34)c[nH]c12 | MTT | 48 h | 64
C[C@@H]1C[C@@H](c2cccc(F)c2)c2c(cc3ccccn23)C(=O)O1 (racemic) | resazurin | 72 h | > 100
